The values that follow come from ChEMBL document CHEMBL1221205, “Structural and mechanistic basis of penicillin-binding protein inhibition by lactivicins” (Nat Chem Biol, 2007).

pIC50: −log10 of the molar value. ≈ marks a conversion by molar mass, not a printed value.

The test system of assay [1] is Streptococcus pneumoniae. In words: Ratio of MIC for penicillin-resistant Streptococcus pneumoniae 38030509 to MIC for penicillin-sensitive Streptococcus pneumoniae R6. Type of assay: functional. The method in brief: (§1)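 Strains grown in Todd-Hewitt medium at 37 °C to OD600 0.3, then plated on Columbia blood agar with 5% horse blood containing LTV or PLTV at 0 to 100 µg ml-1. MIC taken as the concentration at visually determined growth arrest on plates. Ratio lines compare resistant-strain MIC with the R6 MIC obtained the same way.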

In assay [2] the test system is Streptococcus pneumoniae. In words: Antibacterial activity against penicillin-resistant Streptococcus pneumoniae 5204 […]. Type of assay: functional. In short, it runs like this: as §1
For assay [3], the target named is T1, Penicillin-binding protein 2x (Streptococcus pneumoniae serotype 4 (strain ATCC BAA-334 / TIGR4), UniProt P14677). In words: Inhibition of penicillin-resistant Streptococcus pneumoniae 5204 PBP2x after 120 mins by SDS-PAGE. The method in brief:
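PBP2x-5204 (0.8 µM) preincubated with LTV for 120 min, then remaining active PBP counterlabeled with 10 µM fluorescein-ampicillin for 40 min. Bands resolved by SDS-PAGE with fluorescence imaging; background subtracted. IC50 fitted from residual activity versus inhibitor concentration. Kinetic work at 30 °C in 10 mM sodium phosphate pH 7.0.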

Assay [4] relates to Streptococcus pneumoniae. Briefly: Ratio of MIC for penicillin-resistant Streptococcus pneumoniae 4790 to MIC for penicillin-sensitive Streptococcus pneumoniae R6. The class given is functional. The method in brief:
as §1

The subject of assay [5] is Streptococcus pneumoniae. In words: Antibacterial activity against penicillin-sensitive Streptococcus pneumoniae R6 […]. Type of assay: functional. The method in brief:
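Strain grown in Todd-Hewitt medium at 37 °C to OD600 0.3, then plated on Columbia blood agar with 5% horse blood containing compound at 0 to 100 µg ml-1. MIC taken as the concentration giving visible growth arrest on plates.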

Assay [6] relates to Streptococcus pneumoniae. Briefly: Antibacterial activity against penicillin-resistant Streptococcus pneumoniae 4790 […]. Type of assay: functional. In short, it runs like this:
as §1

Assay [7] concerns Streptococcus pneumoniae. Briefly: Ratio of MIC for penicillin-resistant Streptococcus pneumoniae 5204 to MIC for penicillin-sensitive Streptococcus pneumoniae R6. The class given is functional. The method in brief: as §1
Assay [8] has as its system Streptococcus pneumoniae. Briefly: Ratio of MIC for penicillin-resistant Streptococcus pneumoniae 38040505 to MIC for penicillin-sensitive Streptococcus pneumoniae R6. The class given is functional. In short, it runs like this: as §1
In assay [9] the test system is Streptococcus pneumoniae. In words: Antibacterial activity against penicillin-resistant Streptococcus pneumoniae 38040505 […]. The class given is functional. The method in brief:
as §1

The subject of assay [10] is Streptococcus pneumoniae. Briefly: Antibacterial activity against penicillin-resistant Streptococcus pneumoniae 38030509 […]. The class given is functional. In short, it runs like this:
as §1

Assay [11] addresses T1, Penicillin-binding protein 2x. In words: Inhibition of penicillin-resistant Streptococcus pneumoniae 5204 PBP2x after 60 mins by SDS-PAGE. In short, it runs like this: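 PBP2x-5204 (0.8 µM) preincubated with PLTV for 60 min in 10 mM sodium phosphate pH 7.0, 30 °C, with 1% dimethylformamide. Residual active enzyme counterlabeled with 10 µM fluorescein-ampicillin for 40 min, then analyzed by SDS-PAGE and fluorescence. IC50 fitted from background-subtracted residual activity against inhibitor concentration.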

T1 sequence (P14677 whole entry, looked up): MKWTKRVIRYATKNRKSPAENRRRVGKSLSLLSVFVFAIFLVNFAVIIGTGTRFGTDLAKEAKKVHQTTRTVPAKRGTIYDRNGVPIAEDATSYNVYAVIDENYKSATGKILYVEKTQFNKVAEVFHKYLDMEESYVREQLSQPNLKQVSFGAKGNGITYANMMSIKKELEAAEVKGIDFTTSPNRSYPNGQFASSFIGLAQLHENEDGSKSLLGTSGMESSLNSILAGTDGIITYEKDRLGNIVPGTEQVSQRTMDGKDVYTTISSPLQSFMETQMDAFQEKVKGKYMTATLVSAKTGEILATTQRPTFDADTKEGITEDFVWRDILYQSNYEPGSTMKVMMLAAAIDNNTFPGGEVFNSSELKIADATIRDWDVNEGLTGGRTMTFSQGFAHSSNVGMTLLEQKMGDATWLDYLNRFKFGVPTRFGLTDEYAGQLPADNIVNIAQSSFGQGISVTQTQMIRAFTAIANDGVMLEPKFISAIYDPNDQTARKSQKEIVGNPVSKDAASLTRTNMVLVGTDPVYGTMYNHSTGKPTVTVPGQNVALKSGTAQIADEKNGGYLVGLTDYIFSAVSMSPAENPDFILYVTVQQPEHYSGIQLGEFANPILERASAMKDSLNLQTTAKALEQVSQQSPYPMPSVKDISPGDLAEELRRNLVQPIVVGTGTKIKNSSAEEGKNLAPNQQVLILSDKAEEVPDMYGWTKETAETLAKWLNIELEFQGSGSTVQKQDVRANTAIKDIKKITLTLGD

The MIC is the least concentration at which growth counts as inhibited. A high value points to a need for much substance. As usually defined, the pIC50 is the negative decadic logarithm of the IC50, by convention in mol/L. A lower pIC50 goes with a large IC50. In the case of `CC(=O)NC1CON(C2(C(=O)O)CCC(=O)O2)C1=O` (centres undefined) [LACTIVICIN], the Ratio in the assay with Streptococcus pneumoniae [1], with Streptococcus pneumoniae [4], in the assay with Streptococcus pneumoniae [7] and in the assay with Streptococcus pneumoniae [8] was 5 each time. Also, the MIC is above 20 µg/mL in the assay on Streptococcus pneumoniae [2]; 2 µg/mL (≈ 7.35 µM) in the assay with Streptococcus pneumoniae [5]; 20 µg/mL (≈ 73.5 µM) against Streptococcus pneumoniae [6]; 10 µg/mL (≈ 36.7 µM) in the assay with Streptococcus pneumoniae [9]; 20 µg/mL (≈ 73.5 µM) in the assay on Streptococcus pneumoniae [10]. For the same molecule, the negative logarithm of the IC50 (pIC50) in assay [3] was 3.82.
Turning to `CC1(C)S[C@@H]2[C@H](NC(=O)Cc3ccccc3)C(=O)N2[C@H]1C(=O)O` [PENICILLIN G], the Ratio in the assay on Streptococcus pneumoniae [1], in the assay with Streptococcus pneumoniae [4], in the assay with Streptococcus pneumoniae [7] and in the assay with Streptococcus pneumoniae [8] was 150 each time. Also, the MIC in the assay on Streptococcus pneumoniae [2] stood at 6 µg/mL (≈ 17.9 µM); against Streptococcus pneumoniae [5] it was 0.01 µg/mL (≈ 0.0299 µM); against Streptococcus pneumoniae [6], 1.5 µg/mL (≈ 4.49 µM); against Streptococcus pneumoniae [9] it was 1.5 µg/mL (≈ 4.49 µM); against Streptococcus pneumoniae [10], 2 µg/mL (≈ 5.98 µM).
`O=C(COc1ccccc1)N[C@H]1CON([C@@]2(C(=O)O)CCC(=O)O2)C1=O` [PHENOXYACETYL LACTIVICIN]: the pIC50 in assay [11] is 5.10. The Ratio with Streptococcus pneumoniae [1], in the assay with Streptococcus pneumoniae [4], in the assay with Streptococcus pneumoniae [7] and in the assay with Streptococcus pneumoniae [8] was 5.3 each time. Also, the MIC with Streptococcus pneumoniae [2] is 90 µg/mL (≈ 247 µM); with Streptococcus pneumoniae [5], 15 µg/mL (≈ 41.2 µM); in the assay with Streptococcus pneumoniae [6], above 100 µg/mL; in the assay with Streptococcus pneumoniae [9] it was 80 µg/mL (≈ 220 µM); in the assay with Streptococcus pneumoniae [10], above 100 µg/mL.
